Assay results published in ChEMBL document CHEMBL3856208, “Lupane and 18α-oleanane derivatives substituted in the position 2, their cytotoxicity and influence on cancer cells” (Eur J Med Chem, 2016).

Assays:
[1] = Cytotoxicity against human CCRF-CEM cells after 72 hrs by MTS assay; assay type: functional, cell-based
In short: (§1)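 Cells seeded at 25000–35000 cells/mL, compounds from DMSO dosed at time zero as four-fold dilutions. Exposure 72 h at 37 °C, 5% CO2, with MTS added for 1–4 h and OD read at 490 nm. Survival expressed as % of mean control OD, with IC50 from dose-response curves. Run as technical duplicates in at least three biological replicates.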

[2] = Cytotoxicity against human U2OS cells after 72 hrs by MTS assay; assay type: functional, cell-based; in short: as §1
[3] = Cytotoxicity against human CEM/DNR cells after 72 hrs by MTS assay; assay type: functional, cell-based; in short: as §1
[4] = Cytotoxicity against human A549 cells after 72 hrs by MTS assay; assay type: functional, cell-based; settings: A549, 72 h; in short: as §1
[5] = Cytotoxicity against human K562 cells after 72 hrs by MTS assay; assay type: functional, cell-based; settings: K562, 72 h; in short: as §1
[6] = Therapeutic index, ratio of IC50 for human MRC5 cells to IC50 for human CCRF-CEM cells; assay type: cell-based; settings: MRC5 cells versus CCRF-CEM cells, read-out: Ratio IC50
[7] = Therapeutic index, ratio of IC50 for human BJ cells to IC50 for human CCRF-CEM cells; assay type: cell-based; settings: BJ cells versus CCRF-CEM cells, read-out: Ratio IC50
[8] = Cytotoxicity against human MRC5 cells after 72 hrs by MTS assay; assay type: toxicity, cell-based; in short: as §1
[9] = Cytotoxicity against p53 deficient human HCT116 cells after 72 hrs by MTS assay; assay type: functional, cell-based; settings: HCT-116, 72 h; in short: as §1
[10] = Cytotoxicity against human HCT116 cells after 72 hrs by MTS assay; assay type: functional, cell-based; settings: HCT-116, 72 h; in short: as §1
[11] = Cytotoxicity against human BJ cells after 72 hrs by MTS assay; assay type: toxicity, cell-based; in short: as §1
[12] = Cytotoxicity against human K562-TAX cells after 72 hrs by MTS assay; assay type: functional, cell-based; in short: as §1

SMILES: CC1(C)CC[C@]23CC[C@]4(C)[C@H](CC[C@@H]5[C@@]6(C)CC([N+](=O)[O-])=C(O)C(C)(C)[C@@H]6CC[C@]54C)[C@H]2[C@H]1OC3
- IC50 [1]: > 50 µM

SMILES: CC1(C)CC[C@]23CC[C@]4(C)[C@H](CC[C@@H]5[C@@]6(C)CC7=C(OCCS7)C(C)(C)[C@@H]6CC[C@]54C)[C@H]2[C@H]1OC3
- IC50 [1]: > 50 µM

SMILES: CC1(C)CC[C@]23CC[C@]4(C)[C@H](CC[C@@H]5[C@@]6(C)C[C@@H](N=[N+]=[N-])[C@H](O)C(C)(C)[C@@H]6CC[C@]54C)[C@H]2[C@H]1OC3
- IC50 [1]: > 50 µM

SMILES: COC(=O)[C@]12CC[C@@H](C(C)C)[C@@H]1[C@H]1CC[C@@H]3[C@@]4(C)CC(S)C(=O)C(C)(C)[C@@H]4CC[C@@]3(C)[C@]1(C)CC2 (stereo partly drawn)
- IC50 [2]: > 50 µM
- IC50 [3]: > 50 µM
- IC50 [4]: > 50 µM
- IC50 [5]: > 50 µM
- selectivity ratio [6]: > 1.1
- selectivity ratio [7]: > 1.1
- IC50 [1]: 40 to 45.3 µM
- IC50 at 72 h [8]: > 50 µM
- IC50 [9]: > 50 µM
- IC50 [10]: > 50 µM
- IC50 at 72 h [11]: > 50 µM
- IC50 [12]: > 50 µM

SMILES: CC(C)[C@@H]1CC[C@]2(C(=O)O)CC[C@]3(C)[C@H](CC[C@@H]4[C@@]5(C)C=C(N)C(=O)C(C)(C)[C@@H]5CC[C@]43C)[C@@H]12
- IC50 [2]: > 50 µM
- IC50 [3]: 33.9 µM
- IC50 [4]: > 50 µM
- IC50 [5]: > 50 µM
- selectivity ratio [6]: > 1.9
- selectivity ratio [7]: > 1.9
- IC50 [1]: 26.6 to 27 µM
- IC50 at 72 h [8]: > 50 µM
- IC50 [9]: > 50 µM
- IC50 [10]: > 50 µM
- IC50 at 72 h [11]: > 50 µM
- IC50 [12]: 20.1 µM

SMILES: CC(=O)N[C@H]1C[C@]2(C)[C@H]3CC[C@@H]4[C@H]5[C@H]6OC[C@@]5(CCC6(C)C)CC[C@@]4(C)[C@]3(C)CC[C@H]2C(C)(C)[C@H]1OC(C)=O
- IC50 [1]: > 50 µM

SMILES: COC(=O)CCC(=O)N[C@@H]1C[C@]2(C)[C@H]3CC[C@@H]4[C@H]5[C@H]6OC[C@@]5(CCC6(C)C)CC[C@@]4(C)[C@]3(C)CC[C@H]2C(C)(C)[C@H]1O
- IC50 [1]: > 50 µM

SMILES: CC(=O)NC1=C[C@]2(C)[C@H]3CC[C@@H]4[C@H]5[C@H]6OC[C@@]5(CCC6(C)C)CC[C@@]4(C)[C@]3(C)CC[C@H]2C(C)(C)C1=O
- IC50 [2]: > 50 µM
- IC50 [3]: 35.3 µM
- IC50 [4]: > 50 µM
- IC50 [5]: 37.9 µM
- selectivity ratio [6]: > 1.7
- selectivity ratio [7]: > 1.7
- IC50 [1]: 29.9 to 30 µM
- IC50 at 72 h [8]: > 50 µM
- IC50 [9]: > 50 µM
- IC50 [10]: > 50 µM
- IC50 at 72 h [11]: > 50 µM
- IC50 [12]: 30.5 µM

SMILES: CC1(C)CC[C@]23CC[C@]4(C)[C@H](CC[C@@H]5[C@@]6(C)CC(Br)C(=O)C(C)(C)[C@@H]6CC[C@]54C)[C@H]2[C@H]1OC3 (stereo partly drawn)
- IC50 [1]: > 50 µM

SMILES: C=C(C)[C@@H]1CC[C@]2(C(=O)O)CC[C@]3(C)[C@H](CC[C@@H]4[C@@]5(C)CCC(=O)C(C)(C)[C@@H]5CC[C@]43C)[C@@H]12 [BETUNOLIC ACID]
- IC50 [1]: 14 µM

SMILES: CC(C)[C@@H]1CC[C@]2(C(=O)O)CC[C@]3(C)[C@H](CC[C@@H]4[C@@]5(C)CC([N+](=O)[O-])=C(O)C(C)(C)[C@@H]5CC[C@]43C)[C@@H]12
- IC50 [2]: > 50 µM
- IC50 [3]: 36.1 µM
- IC50 [4]: 31.3 µM
- IC50 [5]: 10.1 µM
- selectivity ratio [6]: > 1.6
- selectivity ratio [7]: > 1.6
- IC50 [1]: 31.8 to 32 µM
- IC50 at 72 h [8]: > 50 µM
- IC50 [9]: > 50 µM
- IC50 [10]: > 50 µM
- IC50 at 72 h [11]: > 50 µM
- IC50 [12]: 20.6 µM

SMILES: CC1(C)CC[C@]23CC[C@]4(C)[C@H](CC[C@@H]5[C@@]6(C)C=C(NC7=C[C@]8(C)[C@H]9CC[C@@H]%10[C@@H]%11[C@H]%12OC[C@@]%11(CCC%12(C)C)CC[C@@]%10(C)[C@]9(C)CC[C@H]8C(C)(C)C7=O)C(=O)C(C)(C)[C@@H]6CC[C@]54C)[C@H]2[C@H]1OC3
- IC50 [1]: > 50 µM

SMILES: CC1(C)CC[C@]23CC[C@]4(C)[C@H](CC[C@@H]5[C@@]6(C)CCC(=O)C(C)(C)[C@@H]6CC[C@]54C)[C@H]2[C@H]1OC3
- IC50 [1]: > 50 µM

SMILES: CC(=O)N[C@@H]1C[C@]2(C)[C@H]3CC[C@@H]4[C@H]5[C@H]6OC[C@@]5(CCC6(C)C)CC[C@@]4(C)[C@]3(C)CC[C@H]2C(C)(C)[C@H]1OC(C)=O
- IC50 [1]: > 50 µM

SMILES: CC1(C)CC[C@]23CC[C@]4(C)[C@H](CC[C@@H]5[C@@]6(C)CC[C@H](O)C(C)(C)[C@@H]6CC[C@]54C)[C@H]2[C@H]1OC3 [ALLOBETULIN]
- IC50 [1]: > 50 µM

SMILES: CC(C)[C@@H]1CC[C@]2(C(=O)O)CC[C@]3(C)[C@H](CC[C@@H]4[C@@]5(C)CC(Br)C(=O)C(C)(C)[C@@H]5CC[C@]43C)[C@@H]12 (stereo partly drawn)
- IC50 [1]: 2 µM

SMILES: CC(C)[C@@H]1CC[C@]2(C(=O)O)CC[C@]3(C)[C@H](CC[C@@H]4[C@@]5(C)CC([N+](=O)[O-])([N+](=O)[O-])C(=O)C(C)(C)[C@@H]5CC[C@]43C)[C@@H]12
- IC50 [2]: > 50 µM
- IC50 [3]: 46.6 µM
- IC50 [4]: > 50 µM
- IC50 [5]: > 50 µM
- selectivity ratio [6]: > 1.7
- selectivity ratio [7]: > 1.7
- IC50 [1]: 28.6 to 29 µM
- IC50 at 72 h [8]: > 50 µM
- IC50 [9]: > 50 µM
- IC50 [10]: > 50 µM
- IC50 at 72 h [11]: > 50 µM
- IC50 [12]: 29.9 µM

SMILES: C=C(C)[C@@H]1CC[C@]2(CO)CC[C@]3(C)[C@H](CC[C@@H]4[C@@]5(C)CC[C@H](O)C(C)(C)[C@@H]5CC[C@]43C)[C@@H]12 [BETULIN]
- IC50 [1]: > 50 µM

SMILES: CC(C)[C@@H]1CC[C@]2(C(=O)O)CC[C@]3(C)[C@H](CC[C@@H]4[C@@]5(C)CC(N=[N+]=[N-])C(=O)C(C)(C)[C@@H]5CC[C@]43C)[C@@H]12 (stereo partly drawn)
- IC50 [2]: 48.9 µM
- IC50 [3]: 16 µM
- IC50 [4]: 25.7 µM
- IC50 [5]: 14.2 µM
- selectivity ratio [6]: > 2.9
- selectivity ratio [7]: > 2.9
- IC50 [1]: 17 to 17.5 µM
- IC50 at 72 h [8]: > 50 µM
- IC50 [9]: > 50 µM
- IC50 [10]: > 50 µM
- IC50 at 72 h [11]: > 50 µM
- IC50 [12]: 10.6 µM

SMILES: CC1(C)CC[C@]23CC[C@]4(C)[C@H](CC[C@@H]5[C@@]6(C)C[C@@H](NC(=O)CCC(=O)O)[C@H](O)C(C)(C)[C@@H]6CC[C@]54C)[C@H]2[C@H]1OC3
- IC50 [1]: > 50 µM

SMILES: CC1(C)CC[C@]23CC[C@]4(C)[C@H](CC[C@@H]5[C@@]6(C)C=C(O)C(=O)C(C)(C)[C@@H]6CC[C@]54C)[C@H]2[C@H]1OC3
- IC50 [2]: 45.8 µM
- IC50 [3]: > 50 µM
- IC50 [4]: > 50 µM
- IC50 [5]: 16.9 µM
- selectivity ratio [6]: > 2.9
- selectivity ratio [7]: > 2.9
- IC50 [1]: 13 to 13.1 µM
- IC50 at 72 h [8]: 25.4 µM
- IC50 [9]: 33.4 µM
- IC50 [10]: 41.6 µM
- IC50 at 72 h [11]: > 50 µM
- IC50 [12]: 45.3 µM

SMILES: CC1(C)CC[C@]23CC[C@]4(C)[C@H](CC[C@@H]5[C@@]6(C)CC([N+](=O)[O-])([N+](=O)[O-])C(=O)C(C)(C)[C@@H]6CC[C@]54C)[C@H]2[C@H]1OC3
- IC50 [1]: > 50 µM

SMILES: CC1(C)CC[C@]23CC[C@]4(C)[C@H](CC[C@@H]5[C@@]6(C)C=C(N)C(=O)C(C)(C)[C@@H]6CC[C@]54C)[C@H]2[C@H]1OC3
- IC50 [1]: > 50 µM

SMILES: CC1(C)CC[C@]23CC[C@]4(C)[C@H](CC[C@@H]5[C@@]6(C)CC(N=[N+]=[N-])C(=O)C(C)(C)[C@@H]6CC[C@]54C)[C@H]2[C@H]1OC3 (stereo partly drawn)
- IC50 [1]: > 50 µM

SMILES: COC(=O)CCC(=O)N[C@H]1C[C@]2(C)[C@H]3CC[C@@H]4[C@H]5[C@H]6OC[C@@]5(CCC6(C)C)CC[C@@]4(C)[C@]3(C)CC[C@H]2C(C)(C)[C@H]1O
- IC50 [1]: > 50 µM

SMILES: CC(C)[C@@H]1CC[C@]2(C(=O)O)CC[C@]3(C)[C@H](CC[C@@H]4[C@@]5(C)CCC(=O)C(C)(C)[C@@H]5CC[C@]43C)[C@@H]12 [DIHYDROBETULONIC ACID]
- IC50 [1]: 4 µM

SMILES: CC(=O)NC1C[C@]2(C)[C@H]3CC[C@@H]4[C@H]5[C@H]6OC[C@@]5(CCC6(C)C)CC[C@@]4(C)[C@]3(C)CC[C@H]2C(C)(C)C1=O (stereo partly drawn)
- IC50 [2]: > 50 µM
- IC50 [3]: > 50 µM
- IC50 [4]: > 50 µM
- IC50 [5]: 32.4 µM
- selectivity ratio [6]: > 1.1
- selectivity ratio [7]: > 1.1
- IC50 [1]: 32 to 32.2 µM
- IC50 at 72 h [8]: 21.6 µM
- IC50 [9]: 38.7 µM
- IC50 [10]: 42.9 µM
- IC50 at 72 h [11]: > 50 µM
- IC50 [12]: > 50 µM

SMILES: CC(C)[C@@H]1CC[C@]2(C(=O)O)CC[C@]3(C)[C@H](CC[C@@H]4[C@@]5(C)C=C(O)C(=O)C(C)(C)[C@@H]5CC[C@]43C)[C@@H]12
- IC50 [1]: 6 µM

SMILES: CC1(C)CC[C@]23CC[C@]4(C)[C@H](CC[C@@H]5[C@@]6(C)C[C@H](N=[N+]=[N-])[C@H](O)C(C)(C)[C@@H]6CC[C@]54C)[C@H]2[C@H]1OC3
- IC50 [1]: > 50 µM

SMILES: CC1(C)CC[C@]23CC[C@]4(C)[C@H](CC[C@@H]5[C@@]6(C)C[C@H](NC(=O)CCC(=O)O)[C@H](O)C(C)(C)[C@@H]6CC[C@]54C)[C@H]2[C@H]1OC3
- IC50 [1]: > 50 µM
